Active and inactive are the calls of the source. The calls are words filed in the database; no cut-off is given here.
Tests used:
[1] = target: Tyrosine-protein kinase BTK (Homo sapiens, UniProt Q06187); assay: Inhibition of BTK
[2] = target: Tyrosine-protein kinase Lyn (Homo sapiens, UniProt P07948); assay: Inhibition of LYN
LNCaP = assay: Growth inhibition of human LNCap cells; assay type: functional, cell-based
[3] = target: Dual specificity mitogen-activated protein kinase kinase 1 (Homo sapiens, UniProt Q02750); assay: Inhibition of MEK1
[4] = target: Ribosomal protein S6 kinase beta-1 (Homo sapiens, UniProt P23443); assay: Inhibition of S6K1
[5] = target: Serine/threonine-protein kinase mTOR (Homo sapiens, UniProt P42345); assay: Inhibition of mTOR
[6] = Inhibition of IGFR
[7] = target: MAP kinase-activated protein kinase 2 (Homo sapiens, UniProt P49137); assay: Inhibition of MK2
[8] = target: Cyclin-dependent kinase 4 (Homo sapiens, UniProt P11802); assay: Inhibition of CDK4
[9] = Inhibition of GSK3
[10] = target: Mitogen-activated protein kinase kinase kinase 8 (Homo sapiens, UniProt P41279); assay: Inhibition of Tpl2
[11] = Antitumor activity against human U87MG cells xenografted mouse administered intravenously thrice a week for two weeks; assay type: functional, U-87MG ATCC; conditions: U-87 MG, iv, 336 h, read-out: MED
In short: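 Nude mice bearing U87MG glioma xenografts; dosed iv in PBS at the stated doses and schedules for 2 weeks. Tumor growth was monitored twice weekly, and tumor volume was determined by a previously described method.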

[12] = target: RAC-alpha serine/threonine-protein kinase (Homo sapiens, UniProt P31749); assay: Inhibition of AKT1
[13] = target: T1, Phosphatidylinositol 4,5-bisphosphate 3-kinase catalytic subunit alpha isoform (Homo sapiens, UniProt P42336); assay: Inhibition of PI3K expressed in Escherichia coli by microtiter plate-based fluorescence polarization assay
In short: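 Fluorescence polarization assay of PI3K activity with PIP2 substrate. Reactions contained 20 mM Hepes pH 7.5, 2 mM MgCl2, 0.05% CHAPS, 0.01% βME, 20 µM PIP2 and 25 µM ATP, and ran 15–30 min at room temperature. They were stopped with buffer holding 10 nM TAMRA-labeled probe and 40 nM GST-GRP1 (E. coli-expressed detector), then incubated 1–2 h before FP readout.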

[14] = Antitumor activity against human U87MG cells xenografted mouse administered intravenously once a week for two weeks; assay type: functional, U-87MG ATCC; conditions: U-87 MG, iv, 336 h, read-out: MED
In short: (§1)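 Nude mice bearing U87MG glioma xenografts; compound in PBS given intravenously on the stated schedule for 2 weeks. Tumor growth was monitored twice a week, and tumor volume was determined by a previously described method. Efficacy was expressed as minimum efficacious dose.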

[15] = target: T2, Inhibitor of nuclear factor kappa-B kinase subunit beta (Homo sapiens, UniProt O14920); assay: Inhibition of IKK-beta
T2 sequence (O14920 whole entry): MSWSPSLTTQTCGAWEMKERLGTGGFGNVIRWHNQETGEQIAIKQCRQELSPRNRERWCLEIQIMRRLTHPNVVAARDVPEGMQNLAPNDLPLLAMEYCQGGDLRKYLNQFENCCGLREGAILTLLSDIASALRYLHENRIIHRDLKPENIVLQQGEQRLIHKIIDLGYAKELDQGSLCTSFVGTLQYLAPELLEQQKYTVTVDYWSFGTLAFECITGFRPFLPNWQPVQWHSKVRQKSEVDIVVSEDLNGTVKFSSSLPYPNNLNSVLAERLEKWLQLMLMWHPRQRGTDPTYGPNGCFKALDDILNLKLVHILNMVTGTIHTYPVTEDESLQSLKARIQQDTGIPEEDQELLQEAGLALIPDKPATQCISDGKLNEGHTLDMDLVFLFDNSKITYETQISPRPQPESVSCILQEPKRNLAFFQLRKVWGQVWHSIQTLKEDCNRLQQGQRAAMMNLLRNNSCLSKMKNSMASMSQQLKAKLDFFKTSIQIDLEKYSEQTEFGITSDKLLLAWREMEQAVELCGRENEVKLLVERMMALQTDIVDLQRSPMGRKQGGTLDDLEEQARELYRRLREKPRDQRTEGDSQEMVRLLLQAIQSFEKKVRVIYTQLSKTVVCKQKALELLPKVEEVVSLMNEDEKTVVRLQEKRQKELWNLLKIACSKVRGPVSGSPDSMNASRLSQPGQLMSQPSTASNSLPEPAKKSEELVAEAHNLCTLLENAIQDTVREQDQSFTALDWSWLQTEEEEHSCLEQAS

[16] = target: Vascular endothelial growth factor receptor 2 (Homo sapiens, UniProt P35968); assay: Inhibition of KDR
[17] = Antitumor activity against human U87MG cells xenografted mouse administered intravenously twice a week for two weeks; assay type: functional, U-87MG ATCC; conditions: U-87 MG, iv, 336 h, read-out: MED; in short: as §1
[18] = Half life in mouse at 5 mg/kg, iv; assay type: ADME, organism-based; design: dose 5 mg/kg, route intravenous; conditions: in vivo
In short: (§2)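 Nude mice received a single intravenous bolus of 5 mg/kg. Plasma levels of parent and the 11-deacetylated metabolite were followed over time to derive clearance, volume of distribution and half-life.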

[19] = Chemical stability at pH 7.4; assay type: physicochemical; conditions: buffer, read-out: Stability
In short: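 Compound was incubated with the dipeptide lysine-phenylalanine at pH 7.4. Half-life of amine adduct formation was measured.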

[20] = Volume of distribution in mouse at 5 mg/kg, iv; assay type: ADME, organism-based; design: dose 5 mg/kg, route intravenous; conditions: in vivo, read-out: Vdss; in short: as §2
[21] = Clearance in mouse at 5 mg/kg, iv; assay type: ADME, organism-based; design: dose 5 mg/kg, route intravenous; conditions: in vivo; in short: as §2
[22] = target: T3, Phosphatidylinositol 4,5-bisphosphate 3-kinase catalytic subunit delta isoform (Homo sapiens, UniProt O00329); assay: Inhibition of PI3Kdelta
T3 sequence (O00329 whole entry): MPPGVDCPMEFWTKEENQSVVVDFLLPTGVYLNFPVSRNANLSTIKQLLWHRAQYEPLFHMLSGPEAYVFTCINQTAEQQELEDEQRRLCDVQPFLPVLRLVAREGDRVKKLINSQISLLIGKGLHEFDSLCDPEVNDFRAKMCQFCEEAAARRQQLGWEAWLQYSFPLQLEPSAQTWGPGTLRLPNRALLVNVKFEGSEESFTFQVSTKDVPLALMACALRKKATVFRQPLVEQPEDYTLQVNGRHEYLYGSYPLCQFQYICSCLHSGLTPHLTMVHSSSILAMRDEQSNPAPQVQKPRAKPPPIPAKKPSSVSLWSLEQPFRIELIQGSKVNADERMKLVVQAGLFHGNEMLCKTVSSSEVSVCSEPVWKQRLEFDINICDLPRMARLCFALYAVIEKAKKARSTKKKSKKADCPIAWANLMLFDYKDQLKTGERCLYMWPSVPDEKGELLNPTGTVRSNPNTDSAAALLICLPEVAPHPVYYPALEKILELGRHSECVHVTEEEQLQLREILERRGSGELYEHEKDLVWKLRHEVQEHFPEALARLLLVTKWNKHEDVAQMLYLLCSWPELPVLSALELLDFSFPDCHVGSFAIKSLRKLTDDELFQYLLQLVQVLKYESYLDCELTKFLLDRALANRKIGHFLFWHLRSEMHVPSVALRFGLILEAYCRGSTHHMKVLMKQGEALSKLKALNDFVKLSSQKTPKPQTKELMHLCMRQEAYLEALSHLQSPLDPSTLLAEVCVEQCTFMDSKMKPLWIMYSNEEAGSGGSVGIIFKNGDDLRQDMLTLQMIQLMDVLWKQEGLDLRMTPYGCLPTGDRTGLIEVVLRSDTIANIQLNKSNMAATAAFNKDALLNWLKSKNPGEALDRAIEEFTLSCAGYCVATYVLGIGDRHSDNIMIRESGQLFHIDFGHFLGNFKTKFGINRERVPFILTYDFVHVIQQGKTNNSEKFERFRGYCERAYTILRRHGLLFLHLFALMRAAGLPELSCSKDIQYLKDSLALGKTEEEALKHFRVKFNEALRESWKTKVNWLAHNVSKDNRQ
In short: (§3)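 Fluorescence polarization assay using purchased PI3K enzyme. It was stopped with TAMRA-labeled probe (10 nM) plus GST-GRP1 (40 nM), incubated 1–2 h, and FP was read.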

[23] = target: Phosphatidylinositol 4,5-bisphosphate 3-kinase catalytic subunit gamma isoform (Homo sapiens, UniProt P48736); assay: Inhibition of PI3Kgamma; in short: as §3
[24] = target: Phosphatidylinositol 4,5-bisphosphate 3-kinase catalytic subunit beta isoform (Homo sapiens, UniProt P42338); assay: Inhibition of PI3Kbeta; in short: as §3
[25] = target: T1, Phosphatidylinositol 4,5-bisphosphate 3-kinase catalytic subunit alpha isoform; assay: Inhibition of PI3K mediated S6K phosphorylation in PTEN negative human U87MG cells at 30 ng/ml; assay type: cell-based; conditions: U-87MG ATCC
In short: (§4)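 PTEN-negative U87MG cells were plated in six-well plates for 24 h, then treated in growth medium for 6 h against a DMSO control. PI3K pathway phosphorylation was then assessed.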

[26] = Aqueous solubility of the compound; assay type: physicochemical
[27] = target: T1, Phosphatidylinositol 4,5-bisphosphate 3-kinase catalytic subunit alpha isoform; assay: Inhibition of PI3K mediated AKT phosphorylation in PTEN negative human U87MG cells at 30 ng/ml; assay type: cell-based; conditions: U-87MG ATCC; in short: as §4

T1 sequence (P42336 whole entry, canonical isoform): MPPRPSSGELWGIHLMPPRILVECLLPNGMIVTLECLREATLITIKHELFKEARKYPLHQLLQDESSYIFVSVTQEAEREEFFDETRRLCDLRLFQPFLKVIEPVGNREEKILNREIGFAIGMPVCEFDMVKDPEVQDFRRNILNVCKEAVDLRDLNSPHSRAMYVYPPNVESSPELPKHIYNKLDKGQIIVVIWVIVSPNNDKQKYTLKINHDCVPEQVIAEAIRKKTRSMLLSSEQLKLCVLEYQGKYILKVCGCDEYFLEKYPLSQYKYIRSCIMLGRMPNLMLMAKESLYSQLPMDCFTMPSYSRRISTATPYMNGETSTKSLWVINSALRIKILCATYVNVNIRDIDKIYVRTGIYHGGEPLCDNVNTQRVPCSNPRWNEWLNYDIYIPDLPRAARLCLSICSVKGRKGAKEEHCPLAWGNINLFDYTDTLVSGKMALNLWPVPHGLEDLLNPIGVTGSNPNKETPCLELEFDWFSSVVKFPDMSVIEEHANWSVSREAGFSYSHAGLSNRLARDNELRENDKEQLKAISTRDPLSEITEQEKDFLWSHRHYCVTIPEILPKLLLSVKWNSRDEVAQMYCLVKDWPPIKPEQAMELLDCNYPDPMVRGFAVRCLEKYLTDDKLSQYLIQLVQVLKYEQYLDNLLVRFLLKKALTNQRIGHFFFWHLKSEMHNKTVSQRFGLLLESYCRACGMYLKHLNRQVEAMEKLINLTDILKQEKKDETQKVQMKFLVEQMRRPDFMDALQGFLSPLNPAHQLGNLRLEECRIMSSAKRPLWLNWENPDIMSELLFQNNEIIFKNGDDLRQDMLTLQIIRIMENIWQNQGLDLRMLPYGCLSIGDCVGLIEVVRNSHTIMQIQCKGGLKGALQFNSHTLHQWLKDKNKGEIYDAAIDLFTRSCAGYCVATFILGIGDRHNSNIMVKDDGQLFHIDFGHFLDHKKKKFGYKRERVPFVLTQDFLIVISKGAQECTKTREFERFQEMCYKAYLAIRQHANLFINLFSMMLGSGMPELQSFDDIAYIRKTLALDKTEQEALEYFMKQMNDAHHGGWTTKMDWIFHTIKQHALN
Vascular endothelial growth factor receptor 2, sequence (P35968 whole entry): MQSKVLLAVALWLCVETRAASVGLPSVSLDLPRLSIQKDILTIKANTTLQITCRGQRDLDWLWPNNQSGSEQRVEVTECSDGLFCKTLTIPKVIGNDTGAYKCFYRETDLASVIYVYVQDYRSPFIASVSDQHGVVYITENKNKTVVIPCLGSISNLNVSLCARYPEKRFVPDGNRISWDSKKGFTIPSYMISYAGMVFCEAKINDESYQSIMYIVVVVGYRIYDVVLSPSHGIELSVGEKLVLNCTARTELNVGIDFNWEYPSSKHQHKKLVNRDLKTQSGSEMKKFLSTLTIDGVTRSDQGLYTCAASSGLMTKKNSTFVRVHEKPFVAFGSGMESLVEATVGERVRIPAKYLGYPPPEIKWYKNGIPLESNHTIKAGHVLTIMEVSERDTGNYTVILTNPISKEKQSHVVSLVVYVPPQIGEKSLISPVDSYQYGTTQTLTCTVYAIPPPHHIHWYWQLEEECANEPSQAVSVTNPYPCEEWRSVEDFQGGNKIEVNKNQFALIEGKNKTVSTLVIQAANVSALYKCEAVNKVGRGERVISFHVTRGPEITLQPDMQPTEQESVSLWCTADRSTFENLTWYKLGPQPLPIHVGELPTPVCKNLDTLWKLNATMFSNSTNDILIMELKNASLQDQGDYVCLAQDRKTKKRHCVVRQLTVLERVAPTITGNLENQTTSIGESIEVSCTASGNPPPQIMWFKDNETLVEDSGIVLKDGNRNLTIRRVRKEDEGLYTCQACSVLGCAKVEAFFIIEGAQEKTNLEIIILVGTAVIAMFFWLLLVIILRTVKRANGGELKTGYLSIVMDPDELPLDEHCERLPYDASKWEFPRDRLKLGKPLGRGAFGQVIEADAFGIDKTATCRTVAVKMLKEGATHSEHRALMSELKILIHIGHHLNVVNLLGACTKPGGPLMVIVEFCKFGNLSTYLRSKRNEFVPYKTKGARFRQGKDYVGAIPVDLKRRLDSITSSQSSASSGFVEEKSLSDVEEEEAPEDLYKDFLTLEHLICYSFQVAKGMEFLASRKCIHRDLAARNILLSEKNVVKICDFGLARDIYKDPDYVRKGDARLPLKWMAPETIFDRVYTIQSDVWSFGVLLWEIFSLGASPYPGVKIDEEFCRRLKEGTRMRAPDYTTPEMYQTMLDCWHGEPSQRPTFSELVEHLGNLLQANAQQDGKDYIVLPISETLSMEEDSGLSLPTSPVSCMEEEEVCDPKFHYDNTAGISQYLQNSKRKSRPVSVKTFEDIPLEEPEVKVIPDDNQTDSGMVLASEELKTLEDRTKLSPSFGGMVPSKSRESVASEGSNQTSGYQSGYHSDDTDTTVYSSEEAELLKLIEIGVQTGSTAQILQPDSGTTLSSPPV
Tyrosine-protein kinase Lyn, sequence (P07948 whole entry): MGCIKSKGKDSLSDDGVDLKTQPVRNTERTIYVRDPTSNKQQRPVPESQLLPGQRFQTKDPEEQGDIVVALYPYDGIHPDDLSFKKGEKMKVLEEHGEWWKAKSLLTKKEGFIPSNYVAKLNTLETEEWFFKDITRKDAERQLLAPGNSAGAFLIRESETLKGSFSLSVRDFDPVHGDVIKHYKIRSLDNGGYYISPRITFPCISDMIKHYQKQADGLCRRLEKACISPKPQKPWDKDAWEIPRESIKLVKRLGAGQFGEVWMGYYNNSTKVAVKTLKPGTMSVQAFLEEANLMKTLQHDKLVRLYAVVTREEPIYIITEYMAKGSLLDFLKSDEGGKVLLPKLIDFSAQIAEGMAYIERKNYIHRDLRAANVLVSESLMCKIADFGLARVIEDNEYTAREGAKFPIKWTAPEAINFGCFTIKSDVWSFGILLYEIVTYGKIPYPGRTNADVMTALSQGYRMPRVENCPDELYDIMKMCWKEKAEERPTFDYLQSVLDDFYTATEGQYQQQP
MAP kinase-activated protein kinase 2, sequence (P49137 whole entry): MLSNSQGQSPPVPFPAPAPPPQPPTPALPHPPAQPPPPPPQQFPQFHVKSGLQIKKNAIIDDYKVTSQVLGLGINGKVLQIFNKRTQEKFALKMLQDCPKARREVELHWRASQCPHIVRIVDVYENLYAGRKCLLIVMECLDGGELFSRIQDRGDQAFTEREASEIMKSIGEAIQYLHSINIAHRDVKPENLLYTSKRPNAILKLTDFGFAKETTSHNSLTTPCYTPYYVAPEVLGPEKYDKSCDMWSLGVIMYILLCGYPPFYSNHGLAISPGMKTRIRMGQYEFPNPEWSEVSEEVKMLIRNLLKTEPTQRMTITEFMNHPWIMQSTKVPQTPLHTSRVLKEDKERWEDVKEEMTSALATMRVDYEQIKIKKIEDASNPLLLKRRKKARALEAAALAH
Mitogen-activated protein kinase kinase kinase 8, sequence (P41279 whole entry): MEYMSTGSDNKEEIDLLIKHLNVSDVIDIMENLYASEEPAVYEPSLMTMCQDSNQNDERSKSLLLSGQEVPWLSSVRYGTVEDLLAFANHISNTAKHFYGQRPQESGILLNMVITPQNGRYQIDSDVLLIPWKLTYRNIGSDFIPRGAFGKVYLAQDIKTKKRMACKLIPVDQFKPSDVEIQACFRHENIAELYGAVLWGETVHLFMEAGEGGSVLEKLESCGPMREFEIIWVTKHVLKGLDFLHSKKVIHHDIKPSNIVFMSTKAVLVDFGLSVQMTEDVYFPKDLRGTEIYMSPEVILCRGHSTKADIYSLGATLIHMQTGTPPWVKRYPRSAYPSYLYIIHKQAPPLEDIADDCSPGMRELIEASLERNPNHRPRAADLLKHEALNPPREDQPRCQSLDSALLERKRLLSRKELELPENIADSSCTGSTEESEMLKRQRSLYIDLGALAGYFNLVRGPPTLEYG
RAC-alpha serine/threonine-protein kinase, sequence (P31749 whole entry, canonical isoform): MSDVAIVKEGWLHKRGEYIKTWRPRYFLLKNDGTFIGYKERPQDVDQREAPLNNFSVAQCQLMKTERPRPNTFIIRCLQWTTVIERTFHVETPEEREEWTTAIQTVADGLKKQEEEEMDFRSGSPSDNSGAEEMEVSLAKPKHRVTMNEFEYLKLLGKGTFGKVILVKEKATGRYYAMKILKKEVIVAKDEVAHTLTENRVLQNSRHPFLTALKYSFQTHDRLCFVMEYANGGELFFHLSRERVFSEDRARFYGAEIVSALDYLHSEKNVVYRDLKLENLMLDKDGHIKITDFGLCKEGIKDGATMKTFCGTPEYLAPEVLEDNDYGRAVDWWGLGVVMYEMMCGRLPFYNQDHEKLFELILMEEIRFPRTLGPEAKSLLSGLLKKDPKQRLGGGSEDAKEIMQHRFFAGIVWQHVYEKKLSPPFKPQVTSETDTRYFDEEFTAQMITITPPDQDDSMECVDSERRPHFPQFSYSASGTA
Cyclin-dependent kinase 4, sequence (P11802 whole entry): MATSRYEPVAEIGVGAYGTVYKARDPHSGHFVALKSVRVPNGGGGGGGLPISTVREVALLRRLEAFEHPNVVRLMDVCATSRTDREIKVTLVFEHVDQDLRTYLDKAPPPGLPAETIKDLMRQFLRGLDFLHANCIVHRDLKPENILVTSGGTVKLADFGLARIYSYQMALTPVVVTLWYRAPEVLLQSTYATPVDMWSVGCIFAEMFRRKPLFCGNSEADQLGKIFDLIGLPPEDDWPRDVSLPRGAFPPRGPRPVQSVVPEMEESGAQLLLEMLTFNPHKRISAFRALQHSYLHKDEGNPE
Dual specificity mitogen-activated protein kinase kinase 1, sequence (Q02750 whole entry): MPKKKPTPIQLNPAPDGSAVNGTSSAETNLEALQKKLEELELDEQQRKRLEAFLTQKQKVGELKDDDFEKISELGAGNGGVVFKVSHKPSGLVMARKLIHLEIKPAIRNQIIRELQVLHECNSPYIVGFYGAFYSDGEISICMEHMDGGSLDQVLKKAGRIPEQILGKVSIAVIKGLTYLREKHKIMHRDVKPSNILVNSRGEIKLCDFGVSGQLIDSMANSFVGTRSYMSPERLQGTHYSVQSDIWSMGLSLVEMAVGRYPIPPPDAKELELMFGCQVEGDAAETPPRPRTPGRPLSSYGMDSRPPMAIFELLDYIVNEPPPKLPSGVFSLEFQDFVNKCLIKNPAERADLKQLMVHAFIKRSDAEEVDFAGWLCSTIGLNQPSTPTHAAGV

COC[C@H]1OC(=O)/C(=C/N(CCO)C(C)(C)C)C2=C(O)C(=O)C3=C([C@H](OC(C)=O)C[C@]4(C)[C@@H](O)CC[C@@H]34)[C@]21C
IC50 [1]: > 10000 nM | IC50 [2]: > 30000 nM | IC50 (LNCaP): 128 nM | IC50 [3]: > 10000 nM | IC50 [4]: > 30000 nM | IC50 [5]: 28600 nM | IC50 [6]: > 10000 nM | IC50 [7]: > 200000 nM | IC50 [8]: > 50000 nM | IC50 [9]: > 10000 nM | IC50 [10]: > 40000 nM | minimal effective dose [11]: 5 mg/kg | IC50 [12]: > 30000 nM | IC50 [13]: 1110 nM | minimal effective dose [14]: 15 mg/kg | IC50 [15]: > 10000 nM | IC50 [16]: > 10000 nM | minimal effective dose [17]: 7.5 mg/kg

COC[C@H]1OC(=O)c2coc3c2[C@@]1(C)C1=C(C3=O)[C@@H]2CC[C@H](O)[C@@]2(C)C[C@H]1OC(C)=O
IC50 (LNCaP): 1460 nM | half-life [18]: 4 min | half-life [19]: 4 min | IC50 [5]: 193 nM | IC50 [13]: 2.7 nM

CCN(/C=C1/C(=O)O[C@H](COC)[C@@]2(C)C1=C(O)C(=O)C1=C2[C@H](OC(C)=O)C[C@]2(C)[C@@H](O)CC[C@@H]12)CC
IC50 (LNCaP): 160 nM | half-life [19]: 57 min | IC50 [5]: 14000 nM | IC50 [13]: 382 nM

COC[C@H]1OC(=O)/C(=C/N(C)CCCN(C)C)C2=C(O)C(=O)C3=C([C@H](OC(C)=O)C[C@]4(C)[C@@H](O)CC[C@@H]34)[C@]21C
IC50 [2]: > 30000 nM | IC50 (LNCaP): 389 nM | half-life [18]: 30 min | IC50 [3]: > 10000 nM | Vd [20]: 0.7 L/kg | IC50 [4]: > 30000 nM | IC50 [5]: 2920 nM | IC50 [6]: > 10000 nM | clearance [21]: 50 mL/min/kg | IC50 [22]: 11 nM | IC50 [7]: > 200000 nM | IC50 [23]: 8000 nM | IC50 [24]: 13 nM | IC50 [8]: > 50000 nM | IC50 [9]: > 10000 nM | Activity [25]: Active | IC50 [10]: > 40000 nM | solubility [26]: > 10000 µg/mL | IC50 [12]: > 30000 nM | IC50 [13]: 64 nM | minimal effective dose [14]: 2.5 mg/kg | IC50 [15]: > 10000 nM | Activity [27]: Active | IC50 [16]: > 10000 nM | minimal effective dose [17]: < 1.25 mg/kg

COC[C@H]1OC(=O)/C(=C/N2CCN(C)CC2)C2=C(O)C(=O)C3=C([C@H](OC(C)=O)C[C@]4(C)[C@@H](O)CC[C@@H]34)[C@]21C
IC50 (LNCaP): 1090 nM | IC50 [5]: 829 nM | IC50 [13]: 90 nM

CCN(/C=C1/C(=O)O[C@H](COC)[C@@]2(C)C1=C(O)C(=O)C1=C2[C@H](OC(C)=O)C[C@]2(C)[C@@H](O)CC[C@@H]12)CCCN(C)C
IC50 (LNCaP): 535 nM | IC50 [5]: 3570 nM | IC50 [13]: 12 nM

COC[C@H]1OC(=O)/C(=C/N2CCC(=O)CC2)C2=C(O)C(=O)C3=C([C@H](OC(C)=O)C[C@]4(C)[C@@H](O)CC[C@@H]34)[C@]21C
IC50 (LNCaP): 699 nM | IC50 [5]: 960 nM | IC50 [13]: 60 nM

COC[C@H]1OC(=O)/C(=C/N2CCN(CCCN(C)C)CC2)C2=C(O)C(=O)C3=C([C@H](OC(C)=O)C[C@]4(C)[C@@H](O)CC[C@@H]34)[C@]21C
IC50 (LNCaP): 831 nM | IC50 [5]: 249 nM | IC50 [13]: 38 nM

COC[C@H]1OC(=O)/C(=C/N(CCCN(C)C)CCCN(C)C)C2=C(O)C(=O)C3=C([C@H](OC(C)=O)C[C@]4(C)[C@@H](O)CC[C@@H]34)[C@]21C
IC50 (LNCaP): 259 nM | IC50 [5]: 3560 nM | IC50 [13]: 22 nM

COC[C@H]1OC(=O)/C(=C/N(C)CCCC(=O)O)C2=C(O)C(=O)C3=C([C@H](OC(C)=O)C[C@]4(C)[C@@H](O)CC[C@@H]34)[C@]21C
IC50 (LNCaP): 365 nM | IC50 [5]: 12600 nM | IC50 [13]: 193 nM

— ChEMBL document CHEMBL1143164, “Synthesis and structure-activity relationships of ring-opened 17-hydroxywortmannins: potent phosphoinositide 3-kinase inhibitors with improved properties and anticancer efficacy” (J Med Chem, 2008)
